High-throughput results deposited in PubChem by Johns Hopkins Ion Channel Center.
TRPC4 potent: allosteric potentiators of mouse TRPC4 channel | Q9QUQ5 | HEK293 TRPC4beta/mu-opioid, DAMGO EC20, Fluo-4 Ca2+ flux; active compounds read high | B-score at 10 µM | 310,000 compounds, 0.42% hits | AID 2227;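 active = B-score of calcium response area above 5 SD of library B-scores, with initial fluorescence ratio within 5 SD of library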;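 also: B-score of integrated fluorescence ratio over time as area under calcium response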
TRPC4 block: TRPC4 (mouse) channel inhibition; Q9QUQ5; B-score at 10 µM; HEK293 TRPC4beta/mu-opioid, DAMGO-evoked Fluo4 calcium flux; active compounds read low; 300,000 compounds, 0.39% hits;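 active = B-score over 3 SD under the library average, no early fluorescence shift, positive overall ratio signal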
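test system = HEK293 cells with stable TRPC4beta plus mu-opioid receptor expression | detection = Fluo4 Ca2+ flux fluorescence | read-out = integrated fluorescence ratio relative to baseline, converted to per-well B score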
TRPC6 inh: inhibitors of mouse TRPC6 channel; Q61143; HEK293-TRPC6, membrane potential dye, ACh-evoked depolarization; active compounds read low; B-score at 10 µM; 310,000 compounds, 1.1% hits; AID 2553;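 active = B-score under library mean minus 3 SD, initial fluorescence not abnormally high, positive integrated signal ratio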;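 also: B-score derived from integrated fluorescence ratio over the kinetic read; more negative B-score means stronger inhibition of depolarization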
TRPC4 act: activators of mouse TRPC4 channel; Q9QUQ5; HEK293 TRPC4beta/mu-opioid, Fluo4 calcium fluorescence; active compounds read high; 310,000 compounds, 0.49% hits; B-score at 10 µM;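 active = B-score above 5 SD of library B-scores, and initial fluorescence ratio not above library mean plus 5 SD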;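 also: positive B-score marks a calcium rise read as TRPC4 activation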
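Test system: HEK293 cells stably co-expressing mouse TRPC4beta and mu-opioid receptor | Schedule: Fluo4 dye loading 45 min at room temperature, 110 s recording | Measured by: Kinetic Fluo4 calcium fluorescence, 5 s baseline at 1 Hz | Evaluation: B score of integrated ratio | Controls: Buffer (low) and maximal DAMGO (high)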
TRPC6 act: activates the mouse TRPC6 cation channel | Q61143 | HEK293-TRPC6 membrane potential dye fluorescence; active compounds read high | B-score at 10 µM | 310,000 compounds, 0.13% hits;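 active = B-score of the integrated fluorescence ratio above library mean plus 3 SD, and starting fluorescence ratio within library mean plus 5 SD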;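 also: higher score means more depolarization so channel activation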
TRPC4 sel inh 2: second check of whether TRPC6 inhibitors also affect mouse TRPC4 | shares compounds with TRPC6 inh | HEK293 TRPC4/MOR, membrane potential dye fluorescence; channel activated by saturating DAMGO dose | inhibition, % at 10 µM | 920 compounds, 42% hits;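 active = compounds whose fluorescence signal differed from control wells by over 3 SD, either direction, in both duplicate plates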
TRPC4 spec: tests whether TRPC6 inhibitors also affect mouse TRPC4. shares compounds with TRPC6 inh. HEK293 TRPC4/mu-opioid, membrane potential fluorescence. activity change, negative = inhibition, % at 10 µM. 920 compounds, 61% hits. AID 2777;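 active = rise or fall in signal beyond 3 SD of buffer-only wells in both replicate plates, either sign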;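 also: integrated kinetic ratio of fluorescence range over baseline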
HEK293 MPD ctr 2-1: parental HEK293 nonspecific activity of TRPC6 inhibitors, second screen; shares compounds with TRPC6 inh; parental HEK293 membrane potential dye fluorescence; maximal acetylcholine challenge after compound addition; signal change vs control, % at 10 µM; 920 compounds, 31% hits;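 active = membrane potential signal moving either way by over 3 SD of the maximum-effect control, in both duplicate plates, meaning non-specific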
HEK293 MPD ctr-1: checks TRPC6 inhibitor effects in parental HEK293 cells | parental HEK293 membrane potential dye fluorescence | membrane potential signal change, % at 10 µM | 920 compounds, 60% hits | shares compounds with TRPC6 inh;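 active = membrane potential signal shifting up or down by more than 3 SD of buffer-only wells, on both duplicate plates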
HEK293 MPD ctr-2: counter-screen for TRPC6 modulators: effect in parental HEK293 cells | shares compounds with TRPC6 inh | 2,400 compounds, 51% hits | membrane potential signal change, % at 10 µM | AID 488924 | membrane potential dye fluorescence;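 active = membrane potential signal moves up or down beyond 5 SD from buffer-only wells, on both duplicate plates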
HEK293 MPD ctr 2-2: parental HEK293 nonspecific activity of TRPC6 modulators, second screen; shares compounds with TRPC6 inh; 2,400 compounds, 14% hits; membrane potential dye fluorescence; after compound, maximal acetylcholine stimulation; AID 488926; inhibition, % at 10 µM;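 active = membrane potential signal drops by more than 5 SD from the mean control signal, in both duplicate plates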;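 also: plate controls were acetylcholine ECmax control wells for no effect and buffer only wells for full effect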
TRPC4 ctr mod: selectivity of TRPC6 modulators against mouse TRPC4. shares compounds with TRPC6 inh. HEK293 TRPC4/mu-opioid, membrane potential fluorescence. percent change from control (negative = decrease, positive = increase), % at 10 µM. 2,400 compounds, 69% hits;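 active = membrane potential signal moved up or down beyond 5 SD of buffer control wells, in both duplicate plates, actives on both sides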;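 also: plate controls were assay buffer wells for no effect and DAMGO maximal-effect wells for full effect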
TRPC4 ctr inh 2: second selectivity test of TRPC6 modulators against mouse TRPC4; shares compounds with TRPC6 inh; HEK293 TRPC4/mu-opioid, membrane potential dye fluorescence; stimulated with maximal-effect DAMGO; AID 488928; inhibition, % at 10 µM; 2,400 compounds, 55% hits;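 active = drop in membrane potential signal beyond 5 SD of the control wells in both duplicate plates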;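 also: TRPC4 counter screen for TRPC6 hits run under conditions tuned for TRPC6 not TRPC4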
TRPC6 inh conf: mouse TRPC6 inhibitor confirmation; HEK293-TRPC6, membrane potential dye, ACh-evoked depolarization; inhibition, % at 10 µM; shares compounds with TRPC6 inh; 3,300 compounds, 43% hits; AID 488960;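 active = fluorescence ratio falls more than 5 SD below the full-stimulation control mean, in both duplicate runs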;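 also: integrated fluorescence ratio of peak minus minimum over baseline after agonist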
TRPC6 act conf: confirmation of mouse TRPC6 activators. shares compounds with TRPC6 inh. HEK293-TRPC6 membrane potential dye fluorescence, FDSS. activation, % at 10 µM. 2,800 compounds, 11% hits;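 active = ratio signal rise beyond 5 SD above unstimulated control wells' mean, seen in both duplicate runs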;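 also: plate controls were buffer EC0 wells for no effect and acetylcholine ECmax response for full effect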
Starred values were filed as active, the others as inactive; i = inactive; / = no result given. A selection: hits, their analogues and other compounds. The true share with any hit is near 2.3%.

SMILES | TRPC4 potent | TRPC4 block | TRPC6 inh | TRPC4 act | TRPC6 act | HEK293 MPD ctr-2 | HEK293 MPD ctr 2-2 | TRPC4 ctr mod | TRPC4 ctr inh 2 | TRPC6 inh conf | TRPC6 act conf | others
NS(=O)(=O)c1ccc(CCNCc2cc(Br)ccc2OCc2ccccc2F)cc1 | i | i | -5.7* | i | i | i | i | i | 88%* | 56%* | i
Cc1ccc2nc3c(c(N)c2c1)CCN3c1ccccc1 | i | i | i | i | i | / | / | / | / | / | /
COc1cc2c(cc1OC)-c1cc(NCc3ccccn3)nc(=O)n1CC2 | i | i | -5.4* | i | i | -196%* | i | -34%* | i | i | i
Cc1ccc(C(=O)C2=C(O)C(=O)N(Cc3cccnc3)C2c2ccc(Br)cc2)o1 (stereo not drawn) | i | i | i | i | i | / | / | / | / | / | /
CC(=O)c1ccc(NC(=O)Nc2cccnc2)cc1 | i | i | i | i | i | / | / | / | / | / | /
CCOC(=O)C1(Cc2cccc(OC)c2)CCN(Cc2ccc(OC)c(OC)c2)CC1 | i | i | i | i | i | / | / | / | / | / | /
Cc1nn(-c2cc(C)c3ccccc3n2)c2c1CCC2 | i | i | -5.4* | i | i | i | i | i | i | i | i
Cc1cc(Cl)c(OCCCNCc2ccccc2)c(Br)c1 | i | i | i | i | 12* | 302%* | i | 68%* | i | i | 139%*
CCCCCOc1ccc(C(C)(O)C(CN2CCOCC2)c2ccccc2)cc1 (stereo not drawn) | i | i | i | i | i | / | / | / | / | / | /
CCOC(=O)SC1=N/C(=C\c2ccc(N(C)C)cc2)C(=O)S1 | i | i | -6* | i | 12* | i | i | 12%* | i | i | i
CC(C)CN(C(=O)COC(=O)CNC(=O)c1ccccc1F)c1c(N)n(Cc2ccccc2)c(=O)[nH]c1=O | i | i | i | i | i | / | / | / | / | / | /
CCN(CC)S(=O)(=O)c1ccc(N2CCOCC2)c(NC(=O)C23CC4CC(CC(Cl)(C4)C2)C3)c1 | i | i | -6.4* | i | i | 164%* | i | i | i | 38%* | /
Cc1cc(C)n(-c2nc(NCCCN(C)C)c3c4c(sc3n2)COC(C)(C)C4)n1 | i | i | -7.6* | i | i | / | / | / | / | i | i | TRPC4 sel inh 2=i;TRPC4 spec=-11%*;HEK293 MPD ctr 2-1=i;HEK293 MPD ctr-1=-188%*
O=C(Nc1ccc(C2=NCCN2)cc1)c1ccc(C(=O)Nc2ccc(C3=NCCN3)cc2)c([N+](=O)[O-])c1 | i | i | i | i | 15* | 440%* | i | 70%* | i | i | 193%*
Fc1ccc(NC(=S)NNc2ncc(C(F)(F)F)cc2Cl)c(F)c1 | i | i | -6.5* | i | i | 120%* | i | 20%* | i | 50%* | /
CC1CCN(c2ccc3nnc(CCC(=O)Nc4cccc(F)c4)n3n2)CC1 | i | i | i | i | i | / | / | / | / | / | /
Cc1[nH]n(-c2ccc(Br)cc2)c(=O)c1C=Nc1ccc(S(=O)(=O)Nc2nccs2)cc1 | i | i | -5.8* | i | i | i | i | -39%* | 40%* | i | i
CCN(CC)CCCNC(=O)c1cc(-c2ccc(Cl)c(Cl)c2)on1 | i | i | -6.4* | i | i | 149%* | i | 26%* | 54%* | i | /
CCOCCCNS(=O)(=O)c1cc(Br)cc2c1N(C(=O)C1CC1)CC2 | i | i | i | i | i | / | / | / | / | / | /
CC(=O)OCCc1c2ccccc2c(CCCN(C)C)c2ccccc12 | i | i | -6.1* | i | i | -87%* | i | -18%* | 67%* | 48%* | i
CCOc1ccc(NC(=S)NCc2ccco2)cc1 | i | i | i | i | i | / | / | / | / | / | /
Brc1cccc2sc(N3CCCC3)nc12 | i | i | i | i | i | / | / | / | / | / | /
N#Cc1c(NC(=O)/C=C/C(=O)O)sc2c1CCN(Cc1ccccc1)C2 | i | i | i | i | i | / | / | / | / | / | /
O=C(NCCc1ccccn1)c1ccc2nc(Cc3ccccc3F)oc2c1 | i | i | i | i | i | / | / | / | / | / | /
Cc1nnc(-c2ccccc2)c(=O)n1/N=C/c1c(O)ccc2ccccc12 | i | i | -7.3* | i | i | / | / | / | / | 80%* | / | TRPC4 sel inh 2=68%*;TRPC4 spec=23%*;HEK293 MPD ctr 2-1=-242%*;HEK293 MPD ctr-1=8.7%*
COc1ccc(C(C)n2c(C)c3c(C)nnc(C)c3c2C)cc1 (stereo not drawn) | i | i | -8.1* | i | i | -220%* | i | -30%* | 65%* | i | i
CCN(CC)c1ccc(/C=N\NC(=O)c2cccc3cc[nH]c23)cc1 | i | i | -5.7* | i | i | i | i | -12%* | 54%* | i | i
CC1CCc2nc(NC(=O)CN3CCN(c4ccccc4)CC3)sc2C1 (stereo not drawn) | i | i | i | i | i | / | / | / | / | / | /
